Drawing on ChEMBL document CHEMBL1138807, “4,5-dihydro-1H-pyrazole derivatives with inhibitory nNOS activity in rat brain: synthesis and structure-activity relationships” (J Med Chem, 2004), this text covers inhibition and Activity for 21 compounds.

For experiment [1], the target named is Nitric oxide synthase 1 (Rattus norvegicus) (UniProt P29476). Description: Percent inhibition towards rat striatal neuronal nitric oxide synthase (nNOs) at 1 mM concentration (value is mean +/- SEM). An outline of the steps:
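Rat striatal crude homogenate (two striata homogenized in Tris buffer with protease inhibitors, pH 7.6; 1000g supernatant). Conversion of L-[3H]-arginine to L-[3H]-citrulline in 25 mM Tris, 30 µM H4-biopterin, 10 µM FAD, 0.1 mM CaCl2, 10 µM L-arginine plus 50 nM tracer. Started with 0.75 mM NADPH; compound 1 mM final in DMSO; 37 °C, 30 min. Citrulline separated on Dowex-50W and counted by scintillation. Blank omits NADPH. Three experiments in triplicate, four rat striata each.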

The target in experiment [2] is Kynurenine 3-monooxygenase (Rattus norvegicus) (UniProt O88867). Briefly: Percent kynurenine 3-hydroxylase activity determined by the conversion of L-kynurenine to 3-hydroxykynurenine in rat striatum at 1 mM concentration of compound (value is mean +/- SEM). It counts as tissue-based. An outline of the steps:
(§1)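 Enzyme source: rat striatal pellet (sucrose homogenate, 10000g), resuspended in 0.14 M KCl, 20 mM phosphate, pH 7. Incubation in 0.1 M phosphate, 4 mM MgCl2, 100 µM L-kynurenine with NADPH; compound 1 mM final in DMSO; 37 °C, 60 min. Stopped with cold perchloric acid. 3-Hydroxykynurenine measured by HPLC with electrochemical detection against a DHBA internal standard; activity expressed as nmol/h/g wet brain.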

The target is the same in experiment [3]. Briefly: Inhibitory activity against kynurenine 3-hydroxylase at 1 mM concentration. Summed up:
as §1

Nitric oxide synthase 1 (Rattus norvegicus), sequence (P29476 whole entry): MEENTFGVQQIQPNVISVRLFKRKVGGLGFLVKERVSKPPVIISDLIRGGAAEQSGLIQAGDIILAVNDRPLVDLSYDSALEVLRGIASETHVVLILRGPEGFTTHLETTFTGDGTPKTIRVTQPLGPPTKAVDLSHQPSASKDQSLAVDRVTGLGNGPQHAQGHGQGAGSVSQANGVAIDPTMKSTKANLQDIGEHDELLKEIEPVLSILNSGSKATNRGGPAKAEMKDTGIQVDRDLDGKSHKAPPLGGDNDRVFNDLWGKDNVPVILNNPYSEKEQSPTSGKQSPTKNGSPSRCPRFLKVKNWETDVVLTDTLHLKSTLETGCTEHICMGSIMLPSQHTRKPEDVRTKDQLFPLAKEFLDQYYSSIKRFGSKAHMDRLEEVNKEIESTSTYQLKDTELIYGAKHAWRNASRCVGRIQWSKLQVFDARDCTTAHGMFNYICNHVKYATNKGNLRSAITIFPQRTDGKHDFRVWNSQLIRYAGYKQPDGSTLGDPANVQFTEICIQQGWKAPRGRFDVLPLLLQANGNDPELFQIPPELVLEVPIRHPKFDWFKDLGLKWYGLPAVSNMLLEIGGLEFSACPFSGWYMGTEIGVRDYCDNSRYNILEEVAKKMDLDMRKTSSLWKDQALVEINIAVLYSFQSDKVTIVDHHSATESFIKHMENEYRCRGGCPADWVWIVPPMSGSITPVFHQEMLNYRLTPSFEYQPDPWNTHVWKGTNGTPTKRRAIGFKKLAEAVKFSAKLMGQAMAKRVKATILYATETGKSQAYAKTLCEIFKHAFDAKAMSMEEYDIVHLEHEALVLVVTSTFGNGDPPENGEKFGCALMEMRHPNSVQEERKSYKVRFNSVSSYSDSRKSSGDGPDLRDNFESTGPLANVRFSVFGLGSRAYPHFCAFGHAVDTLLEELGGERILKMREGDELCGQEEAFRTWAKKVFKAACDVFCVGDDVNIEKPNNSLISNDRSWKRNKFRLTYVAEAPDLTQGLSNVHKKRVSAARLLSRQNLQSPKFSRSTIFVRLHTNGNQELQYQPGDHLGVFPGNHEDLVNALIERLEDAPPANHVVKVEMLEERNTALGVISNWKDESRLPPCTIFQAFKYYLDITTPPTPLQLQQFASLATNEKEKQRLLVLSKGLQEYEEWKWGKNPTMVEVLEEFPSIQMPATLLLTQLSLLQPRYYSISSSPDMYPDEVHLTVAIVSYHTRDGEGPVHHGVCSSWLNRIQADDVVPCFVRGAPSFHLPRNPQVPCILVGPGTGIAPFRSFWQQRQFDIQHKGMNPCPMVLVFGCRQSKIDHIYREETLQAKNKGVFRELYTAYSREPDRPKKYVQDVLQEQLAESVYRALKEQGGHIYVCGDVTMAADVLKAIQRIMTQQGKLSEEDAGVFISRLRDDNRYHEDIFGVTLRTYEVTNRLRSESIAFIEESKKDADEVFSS
Kynurenine 3-monooxygenase (Rattus norvegicus), sequence (O88867 whole entry, looked up): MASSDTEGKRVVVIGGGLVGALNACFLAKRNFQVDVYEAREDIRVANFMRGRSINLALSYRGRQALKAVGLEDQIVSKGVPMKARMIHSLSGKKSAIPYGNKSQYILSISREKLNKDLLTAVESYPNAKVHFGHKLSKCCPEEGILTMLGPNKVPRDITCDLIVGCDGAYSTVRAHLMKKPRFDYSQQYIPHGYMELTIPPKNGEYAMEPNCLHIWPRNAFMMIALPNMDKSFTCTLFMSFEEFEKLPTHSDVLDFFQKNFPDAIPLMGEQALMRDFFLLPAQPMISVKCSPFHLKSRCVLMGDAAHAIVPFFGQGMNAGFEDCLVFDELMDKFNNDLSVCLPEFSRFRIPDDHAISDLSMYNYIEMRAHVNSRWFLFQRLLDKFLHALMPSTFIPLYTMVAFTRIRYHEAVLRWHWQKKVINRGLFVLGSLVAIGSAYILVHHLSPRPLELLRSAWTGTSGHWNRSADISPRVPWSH

Take `COc1ccc(N)c(C2=NN(C(=O)C3CC3)CC2)c1`: the inhibition in experiment [1] was 62.2%. Moreover, the Activity in experiment [2] is 123%.
For `CCCC(=O)N1CCC(c2cc(OC)ccc2N)=N1`, in that order: 34.7% and 96.4%.
`CCCCC(=O)N1CCC(c2cc(OC)ccc2N)=N1` returned an inhibition in experiment [1] of 49.8%. Also, in experiment [2], the Activity is 120%.
In experiment [1], `CCCC(=O)NC(CC(=O)c1cc(OC)ccc1N)C(=O)O` (stereo not drawn) yielded an inhibition of 45%. This compound also came in with an Activity in experiment [2] of 88.7%.
Turning to `Nc1ccc(Cl)cc1C1=NN(C(=O)C2CC2)CC1`, the inhibition in experiment [1] came out at 70.2%. Besides, the Activity in experiment [2] was found to be 98.1%.
The compound `COc1ccc(N)c(C(=O)CC(NC(C)=O)C(=O)O)c1` (stereo not drawn) showed an inhibition in experiment [1] of 68.5%. In addition, the Activity in experiment [2] came to 101%.
In experiment [1], `CCCC(=O)N1CCC(c2cc(Cl)ccc2N)=N1` returned an inhibition of 34.4%. This compound displayed an Activity in experiment [2] of 97.7%.
For `CC(=O)N1CCC(c2ccccc2N)=N1`, the inhibition in experiment [1] is 33.7%; in experiment [3], 22.1%. The same compound displayed an Activity in experiment [2] of 77.8%.
For the compound `CCC(=O)N1CCC(c2ccccc2N)=N1`, in experiment [1], the inhibition turned out to be 36.5%. In experiment [2], this compound yielded an Activity of 85.2%.
With `Nc1ccc(Cl)cc1C1=NN(C(=O)c2ccccc2)CC1`, in experiment [1], the inhibition was determined as 61.1%. In experiment [2], this compound came in with an Activity of 106%.
As for `Nc1ccccc1C1=NN(C(=O)C2CC2)CC1`, the inhibition in experiment [1] amounted to 38.8%. In experiment [2], this compound came in with an Activity of 86.9%.
For `Nc1ccccc1C1=NN(C(=O)c2ccccc2)CC1`, in that order: 57% and 82.5%.
As for `CCC(=O)N1CCC(c2cc(OC)ccc2N)=N1`, the inhibition turned out to be 53.3% in experiment [1] and 18.9% in experiment [3]. The same compound displayed an Activity in experiment [2] of 81.1%.
In experiment [1], `CCC(=O)N1CCC(c2cc(Cl)ccc2N)=N1` registered an inhibition of 46.1%. This compound also showed an Activity in experiment [2] of 97.7%.
For `COc1ccc(N)c(C2=NN(C(=O)C3CCCCC3)CC2)c1`, in that order: 62.2% and 87.4%.
For `COc1ccc(N)c(C2=NN(C(=O)C3CCC3)CC2)c1`, the inhibition in experiment [1] was determined as 38.3%. Also, in experiment [2], the Activity stood at 96.5%.
As to `CC(=O)N1CCC(c2cc(Cl)ccc2N)=N1`, in experiment [1], the inhibition worked out at 47.6%. The Activity in experiment [2] stood at 111%.
With `COc1ccc(N)c(C2=NN(C(=O)C3CCCC3)CC2)c1`, in experiment [1], the inhibition was found to be 49.9%. The Activity in experiment [2] was found to be 105%.
Compound `COc1ccc(N)c(C2=NN(C(=O)c3ccccc3)CC2)c1` displayed an inhibition in experiment [1] of 58.9%.
As for `COc1ccc(N)c(C2=NN(C(C)=O)CC2)c1`, the inhibition in experiment [1] is 38%. In addition, in experiment [2], the Activity amounted to 98.8%.
As to `CCCC(=O)N1CCC(c2ccccc2N)=N1`, the inhibition in experiment [1] was determined as 52.4%. The Activity in experiment [2] was found to be 85%.

As usually defined, the inhibition is how much of the control response was suppressed. A higher inhibition goes with strong suppression.
